Common to all, as to assay type: functional
One experiment relates to Candida tropicalis. Description: Antifungal activity against Candida tropicalis ATCC 1369 after 24 hrs by broth microdilution method. The following applies: ATCC 1369, 24 h. Background: In broth dilution the organism is exposed to a series of concentrations in liquid medium.
The next experiment deals with Staphylococcus aureus. Description: Antibacterial activity against Staphylococcus aureus ATCC 11632 after 24 hrs by broth microdilution method. As to conditions: ATCC 11632, 24 h. The method, boiled down:
(§1)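 Broth dilution in Mueller-Hinton broth. Tubes inoculated at 10⁵ cfu/mL and incubated 37 °C for 24 h. MIC taken as lowest concentration completely inhibiting growth. Media and media-plus-DMSO growth controls; ciprofloxacin and norfloxacin as reference standards.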

The test system of another experiment is Aspergillus niger. The experiment in a line: Antifungal activity against Aspergillus niger ATCC 6275 after 24 hrs by broth microdilution method. As to conditions: ATCC 6275, 24 h.
In another experiment the test system is Bacillus subtilis. The experiment in a line: Antibacterial activity against Bacillus subtilis ATCC 60511 after 24 hrs by broth microdilution method. As to conditions: ATCC 60511, 24 h. The method, boiled down:
as §1

In experiment [1] the test system is Mycobacterium tuberculosis. Description: Antimycobacterial activity against Mycobacterium tuberculosis H37Rv after 21 days by broth dilution assay. The following applies: 504 h. The method, boiled down:
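Frozen culture in Middlebrook 7H9 broth with 10% albumin-dextrose-catalase and 0.2% glycerol, thawed and diluted in broth to 10⁵ cfu/mL. Compounds dissolved in DMSO, twofold diluted in broth; final DMSO 1.3%. Tubes inoculated, incubated at 37 °C. Growth compared visually against drug-free and drug- and inoculum-free controls and isoniazid. MIC = lowest concentration inhibiting ≥99% of the starting bacterial population.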

In another experiment the test system is Klebsiella pneumoniae. The experiment in a line: Antibacterial activity against Klebsiella pneumoniae ATCC 10031 after 24 hrs by broth microdilution method. As to conditions: ATCC 10031, 24 h. The method, boiled down: as §1
Another experiment concerns Escherichia coli. Description: Antibacterial activity against Escherichia coli ATCC 10536 after 24 hrs by broth microdilution method. The following applies: ATCC 10536, 24 h. The method, boiled down: as §1
For a further experiment, the system named is Enterococcus faecalis. The experiment in a line: Antibacterial activity against Streptococcus faecalis ATCC 14506 after 24 hrs by broth microdilution method. The following applies: ATCC 14506, 24 h. The method, boiled down: as §1
For a further experiment, the system named is Saccharomyces cerevisiae. Description: Antifungal activity against Saccharomyces cerevisiae ATCC 9763 after 24 hrs by broth microdilution method. As to conditions: ATCC 9763, 24 h.
A further experiment concerns Pseudomonas aeruginosa. The experiment in a line: Antibacterial activity against Pseudomonas aeruginosa ATCC 10145 after 24 hrs by broth microdilution method. The following applies: ATCC 10145, 24 h. The method, boiled down: as §1

Molecules are shown by their SMILES. Values after ≈ are worked out from the molar mass of the structure shown.

Broadly, the MIC is the least concentration at which growth counts as inhibited. High values mean weaker potency, low ones greater potency.

Regarding `CC(C)c1csc(-c2nnc3n2N=C(c2ccc([N+](=O)[O-])cc2)CS3)n1`, the MIC in the experiment with Candida tropicalis came out at 31.2 µg/mL (≈ 80.9 µM); in the experiment on Staphylococcus aureus, 125 µg/mL (≈ 323 µM); in the experiment on Aspergillus niger, 62.5 µg/mL (≈ 162 µM); in the experiment on Bacillus subtilis, 16 µg/mL (≈ 41.4 µM); in [1], 31.2 µg/mL (≈ 80.9 µM); against Klebsiella pneumoniae it was 31.2 µg/mL (≈ 80.9 µM). For the same molecule, the MIC against Escherichia coli was 16 µg/mL (≈ 41.4 µM); with Enterococcus faecalis it was 125 µg/mL (≈ 323 µM); against Saccharomyces cerevisiae it was 16 µg/mL (≈ 41.4 µM); against Pseudomonas aeruginosa, 125 µg/mL (≈ 323 µM).
Regarding `CC(C)c1csc(-c2nnc3n2N=C(c2ccc(Br)cc2)CS3)n1`, the MIC came out at 31.2 µg/mL (≈ 74.3 µM) against Candida tropicalis; 125 µg/mL (≈ 297 µM) against Staphylococcus aureus; 125 µg/mL (≈ 297 µM) with Aspergillus niger; 31.2 µg/mL (≈ 74.3 µM) with Bacillus subtilis; 62.5 µg/mL (≈ 149 µM) in experiment [1]; 16 µg/mL (≈ 38.1 µM) with Klebsiella pneumoniae. Moreover, the MIC in the experiment on Escherichia coli was found to be 31.2 µg/mL (≈ 74.3 µM); against Enterococcus faecalis, 31.2 µg/mL (≈ 74.3 µM); in the experiment with Saccharomyces cerevisiae it was 62.5 µg/mL (≈ 149 µM); against Pseudomonas aeruginosa, 62.5 µg/mL (≈ 149 µM).
Turning to `COc1cc(/C=N/n2c(-c3nc(C(C)C)cs3)nn(CN3CCOCC3)c2=S)cc(OC)c1OC`, the MIC in the experiment on Candida tropicalis worked out at 62.5 µg/mL (≈ 121 µM); in the experiment with Staphylococcus aureus, 125 µg/mL (≈ 241 µM); with Aspergillus niger it was 62.5 µg/mL (≈ 121 µM); in the experiment on Bacillus subtilis it was 62.5 µg/mL (≈ 121 µM); in experiment [1] it was 31.2 µg/mL (≈ 60.3 µM); in the experiment with Klebsiella pneumoniae, 16 µg/mL (≈ 30.8 µM). For the same molecule, the MIC in the experiment on Escherichia coli worked out at 125 µg/mL (≈ 241 µM); with Enterococcus faecalis, 62.5 µg/mL (≈ 121 µM); with Saccharomyces cerevisiae it was 125 µg/mL (≈ 241 µM); against Pseudomonas aeruginosa, 62.5 µg/mL (≈ 121 µM).
Take `Cc1ccc(C(=O)Nn2c(-c3nc(C(C)C)cs3)n[nH]c2=S)cc1`: the minimum inhibitory concentration (MIC) with Candida tropicalis was 125 µg/mL (≈ 348 µM); against Staphylococcus aureus, 62.5 µg/mL (≈ 174 µM); against Aspergillus niger it was 62.5 µg/mL (≈ 174 µM); against Bacillus subtilis it was 62.5 µg/mL (≈ 174 µM); in experiment [1], 31.2 µg/mL (≈ 86.9 µM); against Klebsiella pneumoniae it was 62.5 µg/mL (≈ 174 µM). For the same molecule, the MIC against Escherichia coli turned out to be 62.5 µg/mL (≈ 174 µM); in the experiment with Enterococcus faecalis it was 125 µg/mL (≈ 348 µM); against Saccharomyces cerevisiae it was 62.5 µg/mL (≈ 174 µM); in the experiment with Pseudomonas aeruginosa it was 125 µg/mL (≈ 348 µM).
For the molecule `CC(C)c1csc(-c2nn(CN3CCOCC3)c(=S)n2/N=C/c2ccccc2Cl)n1`, the MIC in the experiment with Candida tropicalis is 125 µg/mL (≈ 270 µM); against Staphylococcus aureus, 31.2 µg/mL (≈ 67.5 µM); with Aspergillus niger, 31.2 µg/mL (≈ 67.5 µM); in the experiment on Bacillus subtilis it was 125 µg/mL (≈ 270 µM); in experiment [1], 31.2 µg/mL (≈ 67.5 µM); with Klebsiella pneumoniae, 16 µg/mL (≈ 34.6 µM). The MIC worked out at 62.5 µg/mL (≈ 135 µM) with Escherichia coli, 62.5 µg/mL (≈ 135 µM) with Enterococcus faecalis, 125 µg/mL (≈ 270 µM) in the experiment on Saccharomyces cerevisiae and 62.5 µg/mL (≈ 135 µM) in the experiment on Pseudomonas aeruginosa.
Regarding `CC(C)c1csc(-c2nnc3n2NC(c2ccc([N+](=O)[O-])cc2)S3)n1` (stereo not given), the MIC was 8 µg/mL (≈ 21.4 µM) in the experiment with Candida tropicalis; 125 µg/mL (≈ 334 µM) with Staphylococcus aureus; 8 µg/mL (≈ 21.4 µM) in the experiment on Aspergillus niger; 62.5 µg/mL (≈ 167 µM) in the experiment on Bacillus subtilis; 62.5 µg/mL (≈ 167 µM) in [1]; 31.2 µg/mL (≈ 83.5 µM) against Klebsiella pneumoniae. The MIC in the experiment on Escherichia coli is 62.5 µg/mL (≈ 167 µM); against Enterococcus faecalis it was 125 µg/mL (≈ 334 µM); against Saccharomyces cerevisiae, 16 µg/mL (≈ 42.7 µM); against Pseudomonas aeruginosa it was 125 µg/mL (≈ 334 µM).
For the molecule `CC(C)c1csc(-c2nn(CN3CCN(C)CC3)c(=S)n2/N=C/c2ccccc2Cl)n1`, the minimal inhibitory concentration (MIC) in the experiment with Candida tropicalis is 125 µg/mL (≈ 263 µM); against Staphylococcus aureus it was 16 µg/mL (≈ 33.6 µM); in the experiment with Aspergillus niger, 62.5 µg/mL (≈ 131 µM); against Bacillus subtilis, 125 µg/mL (≈ 263 µM); in [1], 31.2 µg/mL (≈ 65.6 µM); with Klebsiella pneumoniae it was 16 µg/mL (≈ 33.6 µM). In addition, the MIC with Escherichia coli worked out at 125 µg/mL (≈ 263 µM); with Enterococcus faecalis it was 31.2 µg/mL (≈ 65.6 µM); with Saccharomyces cerevisiae, 125 µg/mL (≈ 263 µM); against Pseudomonas aeruginosa, 31.2 µg/mL (≈ 65.6 µM).
For `CC(C)c1csc(-c2n[nH]c(=S)n2NC(=O)c2ccc(O)cc2)n1`, the MIC in the experiment with Candida tropicalis was 125 µg/mL (≈ 346 µM); against Staphylococcus aureus it was 125 µg/mL (≈ 346 µM); with Aspergillus niger, 125 µg/mL (≈ 346 µM); with Bacillus subtilis, 31.2 µg/mL (≈ 86.5 µM); in experiment [1], 62.5 µg/mL (≈ 173 µM); in the experiment with Klebsiella pneumoniae it was 31.2 µg/mL (≈ 86.5 µM). For the same molecule, the MIC in the experiment on Escherichia coli came to 31.2 µg/mL (≈ 86.5 µM); in the experiment on Enterococcus faecalis, 62.5 µg/mL (≈ 173 µM); against Saccharomyces cerevisiae, 31.2 µg/mL (≈ 86.5 µM); in the experiment with Pseudomonas aeruginosa, 31.2 µg/mL (≈ 86.5 µM).
Regarding `Cc1nn2c(-c3nc(C(C)C)cs3)nnc2s1`, the MIC in the experiment with Candida tropicalis was 31.2 µg/mL (≈ 118 µM); against Staphylococcus aureus it was 62.5 µg/mL (≈ 236 µM); against Aspergillus niger, 31.2 µg/mL (≈ 118 µM); against Bacillus subtilis, 31.2 µg/mL (≈ 118 µM); in experiment [1], 31.2 µg/mL (≈ 118 µM); in the experiment on Klebsiella pneumoniae, 16 µg/mL (≈ 60.3 µM). Moreover, the MIC was 125 µg/mL (≈ 471 µM) with Escherichia coli, 31.2 µg/mL (≈ 118 µM) in the experiment on Enterococcus faecalis, 62.5 µg/mL (≈ 236 µM) against Saccharomyces cerevisiae and 62.5 µg/mL (≈ 236 µM) in the experiment with Pseudomonas aeruginosa.

Values taken from ChEMBL document CHEMBL1275278, “Synthesis and pharmacological evaluation of clubbed isopropylthiazole derived triazolothiadiazoles, triazolothiadiazines and mannich bases as potential antimicrobial and antitubercular agents” (Eur J Med Chem, 2010).
